Source: ChEMBL document CHEMBL4041548, “Ester Prodrugs of IHVR-19029 with Enhanced Oral Exposure and Prevention of Gastrointestinal Glucosidase Interaction” (ACS Med Chem Lett, 2017)
The source made the active and inactive calls. The rule behind the calls is not given here.

Assays:
[1] = Stability in simulated gastric fluid assessed as parent compound remaining at 5 uM measured after 4 hrs by LC-MS/MS analysis
How it was run: (§1)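 Chemical stability assessed by incubation in simulated gastric fluid and simulated intestinal fluid; percent of compound remaining was measured.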

[2] = Stability in simulated intestinal fluid assessed as parent compound remaining at 5 uM measured after 4 hrs by LC-MS/MS analysis; how it was run: as §1
[3] = Prodrug activation in simulated intestinal fluid assessed as 3-(tert-butyl)-1-cyclohexyl-1-(6-((2R,3R,4R,5S)-3,4,5-trihydroxy-2-(hydroxymethyl)piperidin-1-yl)hexyl)urea formation at 5 uM measured after 4 hrs by LC-MS/MS analysis; how it was run: as §1
[4] = Prodrug activation in human intestinal S9 fraction assessed as 3-(tert-butyl)-1-cyclohexyl-1-(6-((2R,3R,4R,5S)-3,4,5-trihydroxy-2-(hydroxymethyl)piperidin-1-yl)hexyl)urea formation by measuring prodrug remaining at 200 uM measured after 1 hr in presence or absence of NADPH by LC-MS/MS analysis; parameters: species or system Intestine; settings: s9, 1 h
How it was run: (§2)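 Compounds incubated with intestinal S9 fraction for 1 h. Percent prodrug remaining and percent conversion to the parent were measured.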

[5] = Prodrug activation in mouse intestinal S9 fraction assessed as 3-(tert-butyl)-1-cyclohexyl-1-(6-((2R,3R,4R,5S)-3,4,5-trihydroxy-2-(hydroxymethyl)piperidin-1-yl)hexyl)urea formation by measuring prodrug remaining at 200 uM measured after 1 hr in presence or absence of NADPH by LC-MS/MS analysis; parameters: species or system Intestine; settings: s9, 1 h; how it was run: as §2
[6] = Inhibition of pig liver endoplasmic reticulum alpha glucosidase-2 using 4-methylumbelliferyl-alpha-D-glucoside as substrate measured after 60 mins by fluorescence analysis; parameters: species or system Sus scrofa
[7] = organism: Bos taurus; assay: Inhibition of endoplasmic reticulum alpha-glucosidase in MDBK cells infected with Bovine Viral Diarrhea virus assessed as reduction in BVDV envelope glycoprotein E2 level at 3 to 100 uM by immunoblot analysis; assay type: cell-based
How it was run: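 MDBK cells infected with BVDV, then treated with various concentrations of the compounds. Cell lysates were run on SDS-PAGE and immunoblotted for the E2 envelope glycoprotein, looking for a mobility shift and lower intensity, with β-actin as internal control.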

[8] = Inhibition of endoplasmic reticulum alpha-glucosidase in human Huh7.5 cells infected with DENV assessed as reduction in viral growth by measuring DENV RNA level by qRT-PCR method; assay type: cell-based
How it was run: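 Huh7.5 cells infected with dengue virus and treated with a concentration series of the compounds (n = 4). DENV RNA was quantified by qRT-PCR and the EC50 was calculated.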

[9] = Half life in pooled human liver microsomes at 200 uM by LC-MS/MS analysis; assay type: ADME, microsome; settings: liver microsomes
How it was run: (§3)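 Prodrugs or parent incubated in pooled human or mouse liver microsomes for up to 60 min, with or without cofactor. Percent remaining and percent conversion to the parent were measured.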

[10] = Metabolic stability in pooled human liver microsomes assessed as parent compound remaining at 200 uM measured after 60 mins in presence of NADPH and UDPGA by LC-MS/MS analysis; assay type: ADME, microsome; settings: read-out: Stability; how it was run: as §3
[11] = Metabolic stability in pooled human liver microsomes assessed as parent compound remaining at 200 uM measured after 60 mins by LC-MS/MS analysis; assay type: ADME, microsome; settings: liver microsomes, read-out: Stability; how it was run: as §3
[12] = Metabolic stability in pooled mouse liver microsomes assessed as parent compound remaining at 200 uM measured after 60 mins in presence of NADPH and UDPGA by LC-MS/MS analysis; assay type: ADME, microsome; settings: read-out: Stability; how it was run: as §3
[13] = Metabolic stability in pooled mouse liver microsomes assessed as parent compound remaining at 200 uM measured after 60 mins by LC-MS/MS analysis; assay type: ADME, microsome; settings: liver microsomes, read-out: Stability; how it was run: as §3
[14] = Metabolic stability in human plasma assessed as parent compound remaining at 5 uM measured after 2 hrs by LC-MS/MS analysis; assay type: ADME, cell-free; settings: read-out: Stability
How it was run: (§4)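 Compounds incubated in human or mouse plasma for 2 h. Percent remaining and percent conversion to the parent were determined.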

[15] = Metabolic stability in mouse plasma assessed as parent compound remaining at 5 uM measured after 2 hrs by LC-MS/MS analysis; assay type: ADME, cell-free; settings: read-out: Stability; how it was run: as §4
[16] = test system: Mus musculus; assay: Prodrug activation in BALB/c mouse assessed as 3-(tert-butyl)-1-cyclohexyl-1-(6-((2R,3R,4R,5S)-3,4,5-trihydroxy-2-(hydroxymethyl)piperidin-1-yl)hexyl)urea Tmax at 5 mg/kg, iv as bolus administration by LC-MS/MS analysis; assay type: organism-based; settings: in vivo
How it was run: (§5)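 Male BALB/c mice dosed with the prodrugs or the parent orally (25 or 100 mg/kg) or intravenously (5 mg/kg). The parent compound was quantified in plasma and PK parameters were derived from it. The first sampling point was 5 min post-dose, and prodrugs were tracked up to 4 h.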

[17] = test system: Mus musculus; assay: Prodrug activation in BALB/c mouse assessed as 3-(tert-butyl)-1-cyclohexyl-1-(6-((2R,3R,4R,5S)-3,4,5-trihydroxy-2-(hydroxymethyl)piperidin-1-yl)hexyl)urea Tmax at 25 mg/kg, po administered as single dose by LC-MS/MS analysis; assay type: organism-based; settings: in vivo; how it was run: as §5
[18] = test system: Mus musculus; assay: Prodrug activation in BALB/c mouse assessed as 3-(tert-butyl)-1-cyclohexyl-1-(6-((2R,3R,4R,5S)-3,4,5-trihydroxy-2-(hydroxymethyl)piperidin-1-yl)hexyl)urea Cmax at 5 mg/kg, iv as bolus administration by LC-MS/MS analysis; assay type: organism-based; parameters: dose 5 mg/kg, route intravenous; settings: in vivo; how it was run: as §5
[19] = test system: Mus musculus; assay: Prodrug activation in BALB/c mouse assessed as 3-(tert-butyl)-1-cyclohexyl-1-(6-((2R,3R,4R,5S)-3,4,5-trihydroxy-2-(hydroxymethyl)piperidin-1-yl)hexyl)urea Cmax at 25 mg/kg, po administered as single dose by LC-MS/MS analysis; assay type: organism-based; parameters: dose 25 mg/kg, route oral; settings: in vivo; how it was run: as §5
[20] = test system: Mus musculus; assay: Prodrug activation in BALB/c mouse assessed as 3-(tert-butyl)-1-cyclohexyl-1-(6-((2R,3R,4R,5S)-3,4,5-trihydroxy-2-(hydroxymethyl)piperidin-1-yl)hexyl)urea Cmax at 100 mg/kg, po administered as single dose by LC-MS/MS analysis; assay type: organism-based; parameters: dose 100 mg/kg, route oral; settings: in vivo; how it was run: as §5
[21] = test system: Mus musculus; assay: Prodrug activation in BALB/c mouse assessed as 3-(tert-butyl)-1-cyclohexyl-1-(6-((2R,3R,4R,5S)-3,4,5-trihydroxy-2-(hydroxymethyl)piperidin-1-yl)hexyl)urea half life at 25 mg/kg, po administered as single dose by LC-MS/MS analysis; assay type: organism-based; settings: in vivo; how it was run: as §5
[22] = test system: Mus musculus; assay: Prodrug activation in BALB/c mouse assessed as 3-(tert-butyl)-1-cyclohexyl-1-(6-((2R,3R,4R,5S)-3,4,5-trihydroxy-2-(hydroxymethyl)piperidin-1-yl)hexyl)urea AUC(0 to infinity) at 5 mg/kg, iv as bolus administration by LC-MS/MS analysis; assay type: organism-based; parameters: dose 5 mg/kg, route intravenous, time infinity; settings: in vivo
[23] = test system: Mus musculus; assay: Prodrug activation in BALB/c mouse assessed as 3-(tert-butyl)-1-cyclohexyl-1-(6-((2R,3R,4R,5S)-3,4,5-trihydroxy-2-(hydroxymethyl)piperidin-1-yl)hexyl)urea AUC(0 to infinity) at 25 mg/kg, po administered as single dose by LC-MS/MS analysis; assay type: organism-based; parameters: dose 25 mg/kg, time infinity, route oral; settings: in vivo
[24] = test system: Mus musculus; assay: Prodrug activation in BALB/c mouse assessed as 3-(tert-butyl)-1-cyclohexyl-1-(6-((2R,3R,4R,5S)-3,4,5-trihydroxy-2-(hydroxymethyl)piperidin-1-yl)hexyl)urea AUC(0 to infinity) at 100 mg/kg, po administered as single dose by LC-MS/MS analysis; assay type: organism-based; parameters: dose 100 mg/kg, route oral, time infinity; settings: in vivo
[25] = Apparent permeability of the compound across basolateral side to apical side in human Caco2 cells assessed as drug recovery at 5 uM measured after 2 hrs by LC-MS/MS analysis; assay type: ADME, cell-based; settings: Caco-2, read-out: Drug recovery

Row | Structure (SMILES) | Stability [1] [%] | Stability [2] [%] | Drug metabolism [3] [%] | Stability [4] [%] | Stability [5] [%] | IC50 [6] [µM] | inhibition [7] | EC50 [8] [µM] | half-life at 200 µM [9] [min] | remaining at 1 h, 200 µM [10] [%] | remaining at 1 h, 200 µM [11] [%] | remaining at 1 h, 200 µM [12] [%] | remaining at 1 h, 200 µM [13] [%] | remaining at 2 h, 5 µM [14] [%] | remaining at 2 h, 5 µM [15] [%] | Tmax [16] [min] | Tmax [17] [min] | Cmax [18] [ng/mL] | Cmax [19] [ng/mL] | Cmax [20] [ng/mL] | other results
1 | CC(C)C(=O)OC[C@@H]1[C@@H](OC(=O)C(C)C)[C@H](OC(=O)C(C)C)[C@@H](OC(=O)C(C)C)CN1CCCCCCN(C(=O)NC(C)(C)C)C1CCCCC1 | 108 | 90 | 0 | < 50 | < 50 | > 100 | Active | 94.7 | 10 | 2 | 2 | 5 | 7 | 100 | 0 | 4.98 | 30 | 1213 | 104 | 195 | t1/2 [21]: 34.8 min; AUC [22]: 569 ng·mL·h; AUC [23]: 197 ng·mL·h; AUC [24]: 362 ng·mL·h; recovery at 2 h, 5 µM [25]: < 60%
2 | CCCC(=O)OC[C@@H]1[C@@H](OC(=O)CCC)[C@H](OC(=O)CCC)[C@@H](OC(=O)CCC)CN1CCCCCCN(C(=O)NC(C)(C)C)C1CCCCC1 | 89 | 72 | 0 | < 50 | < 50 | > 100 | Active | 16.1 | 14 | 4 | 4 | 10 | 12 | 106 | 0 | 4.98 | 15 | 15733 | 319 | 998 | t1/2 [21]: 103 min; AUC [22]: 2288 ng·mL·h; AUC [23]: 529 ng·mL·h; AUC [24]: 3884 ng·mL·h; recovery at 2 h, 5 µM [25]: < 60%
3 | CC(=O)OC[C@@H]1[C@@H](OC(C)=O)[C@H](OC(C)=O)[C@@H](OC(C)=O)CN1CCCCCCN(C(=O)NC(C)(C)C)C1CCCCC1 | 94 | 91 | 0 | < 50 | < 50 | > 100 | Active | 15.6 | 3 | 0 | 0 | 0 | 0 | 84 | 0 | 15 | 15 | 463 | 375 | 1597 | t1/2 [21]: 84 min; AUC [22]: 368 ng·mL·h; AUC [23]: 359 ng·mL·h; AUC [24]: 1912 ng·mL·h; recovery at 2 h, 5 µM [25]: 42%
